The subject of data set [1] is Microglia. Kind of data set: Cytotoxicity against Sprague-Dawley rat microglial cells assessed as decrease in cell viability at 5 uM incubated for 24 hrs by MTT assay. The data set is classed as toxicity, cell-based. In outline: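 Primary rat microglia, 6×10^4 cells/well, switched to serum-free medium 1 h before 24 h exposure (1–20 μM, DMSO ≤0.1%). MTT 0.18 mg/mL for 4 h at 37 °C, formazan dissolved in DMSO, absorbance 570 nm (reference 630 nm). Vehicle-treated cells = 100% viability.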

Data set [2] is described as follows: Effect on IL-1 beta release in Sprague-Dawley rat microglial cells at 2.5 uM by ELISA. The data set is classed as toxicity, cell-based. Particulars: microglia. In outline: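 Primary cortical rat microglia in DMSO (≤0.1%) or vehicle for 1 h, then 100 ng/mL LPS for 24 h. TNF-α and IL-1β in culture medium by ELISA against standard curves (pg/mL), expressed as % of LPS-stimulated cultures. Mean ± SEM of 3 independent experiments; one-way ANOVA, Holm-Sidak test.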
Background: An ELISA detects its analyte on a solid surface through an enzyme-linked reagent.

For data set [3], the target named is Keap1/Nrf2 (Homo sapiens) (UniProt Q16236+Q14145). Kind of data set: Activation of Keap1/Nrf2 in human SH-SY5Y cells assessed as Nrf2 nuclear translocation by measuring increase in nuclear to cytosolic Nrf2 ratio at 2.5 uM incubated for 3 hrs by western blot analysis. The conditions noted are these: filed as activator. The data set is classed as cell-based. The method in brief: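 SH-SY5Y seeded 2×10^6 cells/dish, grown 24 h, then exposed 3 h at 37 °C, 5% CO2. Nuclear and cytosolic fractions immunoblotted for Nrf2, membranes stripped and reprobed for β-actin and lamin B1 as loading references. Mean ± SEM of three independent experiments; one-way ANOVA with Dunnett's test.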
Keap1/Nrf2 (Homo sapiens), sequence (Q14145 whole entry, looked up): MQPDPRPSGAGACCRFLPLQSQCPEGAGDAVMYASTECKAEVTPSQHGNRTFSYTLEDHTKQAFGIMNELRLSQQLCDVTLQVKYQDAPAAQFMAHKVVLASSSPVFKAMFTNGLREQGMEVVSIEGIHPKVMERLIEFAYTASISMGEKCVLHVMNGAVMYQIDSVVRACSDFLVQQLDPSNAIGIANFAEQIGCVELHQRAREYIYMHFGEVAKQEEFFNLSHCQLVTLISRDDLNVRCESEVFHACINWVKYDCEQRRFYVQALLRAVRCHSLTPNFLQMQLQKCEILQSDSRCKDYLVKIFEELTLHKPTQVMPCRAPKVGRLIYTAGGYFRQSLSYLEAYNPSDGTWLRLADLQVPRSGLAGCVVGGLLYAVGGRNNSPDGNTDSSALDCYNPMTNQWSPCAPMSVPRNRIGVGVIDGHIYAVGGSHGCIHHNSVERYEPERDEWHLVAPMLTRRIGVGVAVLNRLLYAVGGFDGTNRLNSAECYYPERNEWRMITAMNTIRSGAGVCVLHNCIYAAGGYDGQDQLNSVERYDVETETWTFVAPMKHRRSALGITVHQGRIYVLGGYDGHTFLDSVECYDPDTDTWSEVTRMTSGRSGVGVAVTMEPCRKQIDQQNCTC
Keap1/Nrf2 (Homo sapiens), sequence (Q16236 whole entry, looked up): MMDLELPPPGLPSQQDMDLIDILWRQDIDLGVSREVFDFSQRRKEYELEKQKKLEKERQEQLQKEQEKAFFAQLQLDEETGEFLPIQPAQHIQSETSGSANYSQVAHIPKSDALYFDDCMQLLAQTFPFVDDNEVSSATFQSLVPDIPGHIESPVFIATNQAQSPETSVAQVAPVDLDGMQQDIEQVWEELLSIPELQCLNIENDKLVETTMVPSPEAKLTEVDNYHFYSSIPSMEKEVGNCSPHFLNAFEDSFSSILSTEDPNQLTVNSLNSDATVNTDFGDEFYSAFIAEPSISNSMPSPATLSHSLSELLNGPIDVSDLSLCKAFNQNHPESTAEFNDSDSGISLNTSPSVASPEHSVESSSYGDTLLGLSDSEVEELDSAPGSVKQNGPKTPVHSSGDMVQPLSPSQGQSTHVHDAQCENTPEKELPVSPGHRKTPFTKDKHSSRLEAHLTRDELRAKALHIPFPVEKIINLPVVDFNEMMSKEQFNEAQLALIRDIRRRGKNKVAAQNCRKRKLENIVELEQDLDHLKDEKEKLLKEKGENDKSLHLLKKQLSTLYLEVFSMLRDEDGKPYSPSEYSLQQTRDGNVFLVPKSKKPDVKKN

Data set [4] in a line: Toxicity against Drosophila W1118 assessed as proportion of eclosed-flies at 20 uM measured after 72 hrs.
In data set [5] the test system is Drosophila. Kind of data set: Antioxidant activity in Spastin Drosophila (Tubulin/Gal4 RNAi DSpast) neurodegenerative model assessed as decrease in intracelluar ROS level in A2 muscle at 10 uM flies raised in compound-enriched food by DHE staining based fluorescence analysis. The format is functional, organism-based. In outline:
(§1)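 Spastin-RNAi (Tubulin-Gal4 cross, 28 °C) third-instar larvae raised on compound-enriched food, dissected in HL3, stained 30 min with 30 μM DHE, fixed in 4% PFA, DAPI counterstained. Confocal imaging (DHE 580–630 nm); two 2500 μm² ROIs per muscle or two 1900 μm² ROIs per brain, 10–15 larvae per group; DHE/DAPI ratio.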

The subject of data set [6] is Drosophila. Kind of data set: Antioxidant activity in Spastin Drosophila (Tubulin/Gal4 RNAi DSpast) neurodegenerative model assessed as decrease in intracelluar ROS level in brain at 10 uM flies raised in compound-enriched food by DHE staining based fluorescence analysis. The data set is classed as functional, organism-based. In outline:
as §1

In data set [7] the test system is Drosophila. Kind of data set: Effect on CAT transcript expression in Spastin Drosophila (Tubulin/Gal4 RNAi DSpast) neurodegenerative model at 10 uM flies raised in compound-enriched food by real-time PCR analysis. The data set is classed as functional. The method in brief:
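Total RNA from 5 third-instar Spastin-RNAi larvae raised on standard or compound-enriched food; Tubulin-Gal4/+ as control line. One-step SYBR RT-qPCR normalised to Rp49 by the 2^−ΔΔCt method. n = 3 experiments; one-way ANOVA, Tukey's test.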
(In general: In qPCR the cycle at which signal appears reflects the starting amount.)

The source made the active and inactive calls. No cut-off for these calls is given here.

Take `CCCCn1cc(C/C(C(=O)/C=C/c2ccc(OC)cc2)=C(O)\C=C\c2ccc(OC)cc2)nn1`: the Activity result in data set [1] is on record as “Toxic”; in data set [2], “Non-Toxic”; in data set [4], 88.099%. Moreover, the outcome in data set [3], in data set [5] and in data set [6] was Active. The result in data set [7] was inactive.

Source of the values: ChEMBL document CHEMBL5321214, “Targeting the multifaceted neurotoxicity of Alzheimer's disease by tailored functionalisation of the curcumin scaffold” (Eur J Med Chem, 2023).
